Bioassay records from PubChem.
D1 allo mod – D1 CRE-luciferase signal change, two-sided – cell-based, HEK293 D1, dopamine EC30, D1 allosteric modulator project, primary screen; AID 641, 2007; D(1A) dopamine receptor (Homo sapiens), P21728; B-score at 10 µM; dopamine EC30 potentiation; actives deviate in either direction; hit rate 5.9% among 58,000;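 active = luminescence count or its row- and column-corrected plate score outside the 99.7% band of the plate's sample wells, on either side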
PostGolgi yeast – phenotypic screen on post-Golgi transport, primary screen; AID 739, 2007; post-Golgi transport phenotypic cell assay; inhibition, % at 10 µM; hit rate 0.9% among 98,000;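 note: yeast cells grown in 1536-well plates; yeast grown about 18 h at 30C before absorbance read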
E coli WT exp – growth inhibitors of wild-type E. coli, primary screen, strain BW25113, expanded library, OD600; OD600 absorbance; growth inhibition, % at 100 µM; hit rate 0.15% among 98,000;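 active = growth inhibition above about 50% at one test dose, limit read from the data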;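 note: growth measured after 20 h incubation at 37 °C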
tolC growth inh – growth inhibitors of E. coli tolC mutant, primary screen, strain BW25113 ΔtolC::kan, 384-well | hit rate 2.2% among 65,000 | growth inhibition, % at 10 µM (by protocol) | AID 573, 2007 | OD615;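 active = growth inhibition at or above a cutoff equal to the mean over every tested compound plus 3 SD, cut at about 60% in these data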;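 note: growth measured after 20 h incubation at 37 °C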
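Test system – E. coli BW25113 ΔtolC::kan, tolC deletion mutant strain · Detection – OD at 615 nm · Buffer or medium – LB with kanamycin 50 µg/mL · Times – 20 h compound exposure of bacteria at 37 °C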
PostGolgi ctrl – growth inhibition of yeast control strain, primary screen, counter-screen for post-Golgi transport modulator project; efflux-deficient yeast background strain, growth absorbance A615, 16 h; inhibition, % at 10 µM; hit rate 5% among 98,000; AID 738, 2007
hDAT+cocaine – changed hDAT dopamine uptake under cocaine IC80, either direction, primary screen, cocaine antagonist project, cell-based, LLC-PK1 hDAT, [14C]-dopamine uptake, MLSMR; Sodium-dependent dopamine transporter (Homo sapiens), Q01959; LLC-PK1 hDAT cells, [14C]-dopamine uptake with cocaine IC80; actives deviate in either direction; B-score at 10 µM; hit rate 1.3% among 110,000;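 active = Z score or B-score, a plate-position-corrected score, falls beyond the plate's 99.7% confidence bounds, in either direction; inactive = both scores lie inside the 99.7% bounds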;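 note: scored against the spread of the other compound wells on the same plate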
Target sequence (Q01959 whole entry, looked up): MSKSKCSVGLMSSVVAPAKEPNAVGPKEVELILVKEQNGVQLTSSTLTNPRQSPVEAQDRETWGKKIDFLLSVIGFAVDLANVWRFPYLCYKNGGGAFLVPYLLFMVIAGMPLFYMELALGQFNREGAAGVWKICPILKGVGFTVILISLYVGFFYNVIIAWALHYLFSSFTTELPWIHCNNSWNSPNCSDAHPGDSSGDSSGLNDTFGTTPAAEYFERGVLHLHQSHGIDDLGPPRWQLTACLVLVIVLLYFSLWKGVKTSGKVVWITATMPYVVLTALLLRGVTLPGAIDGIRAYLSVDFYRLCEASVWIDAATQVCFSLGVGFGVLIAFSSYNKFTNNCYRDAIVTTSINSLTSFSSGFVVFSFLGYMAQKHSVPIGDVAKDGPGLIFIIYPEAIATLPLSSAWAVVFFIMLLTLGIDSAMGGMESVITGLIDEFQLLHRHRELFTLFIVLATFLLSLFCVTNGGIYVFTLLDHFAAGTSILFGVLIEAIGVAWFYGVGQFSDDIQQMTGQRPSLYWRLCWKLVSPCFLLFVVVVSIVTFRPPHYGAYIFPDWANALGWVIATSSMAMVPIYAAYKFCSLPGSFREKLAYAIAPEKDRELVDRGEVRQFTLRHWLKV
Active calls of the source: *; . = no result shown. In the library only some 9.3% were active in any assay of this set; here they are far more common. Cut-off read from the data, not from the text of the source, unless noted: active = inhibition above about 30%; inactive = the rest.

SMILES	D1 allo mod	PostGolgi yeast	E coli WT exp	tolC growth inh	PostGolgi ctrl	hDAT+cocaine
CCO[C@@H]1OC(C(=O)N2CCOCC2)=C[C@H](C(C)(C)C)[C@H]1CCCO	.	.	.	.	.	0.27
CC(C)(C)OC(=O)NC(CCCCNC=O)C(=O)O (configuration not stated)	-0.33	0	7	-11	16	0.56
O=C(Nc1ccc(-c2nc3ccccc3o2)cc1)c1cccnc1	.	-8	-5	.	17	0.028
Cc1ccc(C)n1CCN1CCN(CC(=O)Nc2ccc(S(N)(=O)=O)cc2)CC1	0.0013	-2	7	4	37*	0.66
c1ccc(Cn2nnnc2C(c2cccnc2)N2CCN(c3ccccc3)CC2)cc1 (configuration not stated)	-0.13	92*	5	13	90*	-0.52
Clc1cccc(N2CCN(Cc3nc(-c4ccccc4)no3)CC2)c1	-0.43	-5	1	20	35*	0.27
Clc1ccc(/C=C/c2nc3ccccc3[nH]2)c(Cl)c1	.	24	6	.	75*	-1.1
CCCC[C@@H]1CN=C(N)N1CC(C)(C)C	.	.	.	.	.	-0.95
O=C(CC1Nc2ccccc2NC1=O)Nc1cc(Cl)cc(Cl)c1 (configuration not stated)	.	12	6	.	67*	0.02
CC1(C)Cc2cccc(OCC(=O)Nc3cc(C(F)(F)F)ccc3N3CCOCC3)c2O1	.	11	-3	.	8	-0.019
O=S(=O)(Nc1ccc2c(c1)OCCO2)c1ccc2oc3ccccc3c2c1	-1.1	9	-7	98*	59*	-0.63
c1ccc(C2=Nn3c(nnc3-c3cc(-c4ccccc4)n[nH]3)SC2)cc1	1.7	-2	-5	9	14	-0.64
CC(=O)n1cc([C@H]2C=C(C(=O)N3CCOCC3)O[C@@H](OCCCCO)C2)c2ccccc21	.	.	.	.	.	0.17
O=C(c1ccc(Br)cc1)N1CCN(S(=O)(=O)c2ccccc2)CC1	0.87	-3	0	4	35*	0.66
CC(C)(C)NC(=O)CN(Cc1cccs1)C(=O)c1csnn1	.	-10	-4	-16	31*	0.53
Cc1c(NC(=O)Nc2cccc(Cl)c2)c(=O)n(-c2ccccc2)n1C	.	-9	-2	6	37*	0.31
CCCCCCn1c(SCC(C)C)nc2c1c(=O)[nH]c(=O)n2C	27*	-6	-6	1	24	0.29
Cc1ccc(NC(=O)c2nn(C34CC5CC(CC(C5)C3)C4)cc2[N+](=O)[O-])cc1	.	79*	-3	.	61*	0.59
Cc1cc(N2C3CCC2CC(O)(c2ccc(F)cc2)C3)nc(-c2ccccc2)n1 (configuration not stated)	.	-6	-5	100*	27	0.24
Cc1cc(NC(=O)c2cnn3c(C(F)F)cc(-c4ccccc4)nc23)no1	1.9	-1	-5	2	-6	-0.93
COc1cc(/C=N/NC(N)=S)ccc1OC(=O)c1ccc(C)cc1	.	0	-2	.	52*	0.18
CCOC(=O)c1cnc(-n2nc(C)cc2C)nc1N(CC)CC	-0.14	0	-3	63*	18	0.59
COc1ccc(CCNC(=O)c2ccc(CNS(=O)(=O)c3cc(C)ccc3C)cc2)cc1OC	.	0	-18	.	-4	0.0037
O=C(CSCc1cccc(Cl)c1)N/N=C/c1ccc(OCC(=O)N2CCCCC2)cc1	.	-2	-12	.	42*	1.5
CCC(C)Nc1nc2c(c(=O)n(C)c(=O)n2C)n1Cc1ccc(F)cc1 (configuration not stated)	2.2	-7	1	19	35*	0.89
SMILES	D1 allo mod	PostGolgi yeast	E coli WT exp	tolC growth inh	PostGolgi ctrl	hDAT+cocaine
COc1cc2c(cc1OC)CN(C(=O)CSc1nc(C)cc(C)c1C#N)CC2	.	.	.	.	.	0.21
Cc1cn(C2CC3OCC3O2)c(=O)[nH]c1=O (configuration not stated)	.	-6	1	-9	24	-0.07
O=C(Nc1ccc2c(c1)CCC2)C1COc2ccccc2O1 (configuration not stated)	0.039	0	3	100*	6	0.6
CC(C)C1Oc2ccccc2N(CC(=O)N(Cc2ccncc2)Cc2ccco2)C1=O (configuration not stated)	.	.	.	.	.	1.1
Cc1nc2ccc(F)cc2cc1C(=O)NC(C)C	-0.03	-4	2	-13	-8	0.74
O=C(Nc1ncc(Cc2ccccc2)s1)c1cccs1	-1.3	-8	8	38	25	-0.018
